# Assay outcomes as filed in PubChem BioAssay.
# MrgX1 antag = blocks BAM8-22 activation of human MrgX1 receptor. actives 1.3% (n = 310,000). B-score at 10 µM. MRGX1-HEK293 calcium flux, Fluo-4, BAM8-22 antagonism; hits give low values. Q96LB2;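 active means calcium-response B-score plate-corrected more than 3 library SD below zero, starting fluorescence within 5 deviations, no agonist response on first addition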;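 further: peak minus trough fluorescence over baseline after final BAM8-22 challenge near maximal dose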
# Target sequence (Q96LB2 whole entry, looked up): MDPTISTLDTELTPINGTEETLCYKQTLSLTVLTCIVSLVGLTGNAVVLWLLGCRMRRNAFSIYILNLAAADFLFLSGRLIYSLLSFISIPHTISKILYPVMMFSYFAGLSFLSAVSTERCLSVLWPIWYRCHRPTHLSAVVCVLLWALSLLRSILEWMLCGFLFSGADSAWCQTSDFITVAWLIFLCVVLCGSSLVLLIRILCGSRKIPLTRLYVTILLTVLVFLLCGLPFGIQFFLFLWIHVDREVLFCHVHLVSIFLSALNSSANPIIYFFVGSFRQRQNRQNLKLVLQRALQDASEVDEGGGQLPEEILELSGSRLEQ
# MrgX1 PAM = human MrgX1 positive allosteric modulation, primary screen; Q96LB2; MrgX1-HEK293, Fluo-4 calcium flux, FDSS; hits give high values; B-score at 10 µM; actives 0.63% (n = 310,000); AID 588675;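 active means plate-corrected calcium response at least 3 library SD above typical, normal starting fluorescence, not activating the receptor alone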;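 further: compound read alongside a low EC10 to EC30 dose of BAM8-22 agonist; peak minus trough fluorescence over baseline measured at the second addition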
# RGS4 pot = potentiators or activators of RGS4; B-score at 10 µM; actives 0.92% (n = 310,000); HEK293 M3R/inducible RGS4, carbachol calcium flux Fluo4; hits give low values;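 active means B-score of the integrated calcium signal more than 4 SD below the library mean, with starting fluorescence not abnormally high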;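 further: negative B-score means reduced calcium response which marks RGS4 activation or potentiation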
#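 Material: Inducible-RGS4 HEK293 cells carrying M3 receptor; also added: carbachol at ECmax as muscarinic agonist stimulus; incubation: compound preincubation 20 min at room temperature before agonist; signal: Fluo4-AM (2 µM) calcium-flux fluorescence, kinetic read; measure: integrated calcium ratio converted to B score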
# MrgX1 ag = activates human MrgX1 receptor signaling. Q96LB2. MrgX1-HEK293 cells, Fluo-4 calcium fluorescence, agonist mode; hits give high values. B-score at 10 µM. actives 0.44% (n = 310,000). AID 588627;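 active means calcium response B-score plate-corrected fluorescence ratio at least 3 library SD, with starting fluorescence B-score inside 5 SD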
#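 System: HEK293 cells stably expressing human MrgX1 receptor; Dosing: test compound in the initial addition of three; Schedule: overnight plating, then 30 min 37 °C plus 30 min room-temperature dye loading; Detection: kinetic calcium dye fluorescence, Fluo-4 NW; Controls: per-plate positive and negative controls for Z′ factor.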
# RGS4 inh = inhibitors of human RGS4. actives 0.45% (n = 310,000). HEK293 M3R/RGS4 inducible, Fluo-4 calcium flux; hits give high values; triggered by carbachol at its EC20. P49798. B-score at 10 µM;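 active means B-score, a plate-corrected calcium signal, over three deviations above library mean, with baseline fluorescence within five deviations of library mean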;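 further: RGS4 expression induced by doxycycline in cells with stable M3 receptor; B-score is computed from the integrated fluorescence ratio over baseline after carbachol; higher B-score means a larger calcium signal and so more RGS4 inhibition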
# Target sequence (P49798 whole entry, looked up): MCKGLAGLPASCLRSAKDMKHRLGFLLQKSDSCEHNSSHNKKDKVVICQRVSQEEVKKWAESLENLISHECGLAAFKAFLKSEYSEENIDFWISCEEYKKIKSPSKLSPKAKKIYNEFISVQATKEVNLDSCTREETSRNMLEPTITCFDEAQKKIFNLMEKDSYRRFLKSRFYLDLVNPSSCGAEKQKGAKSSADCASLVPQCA
# RGS4 inh valid = validation of RGS4 inhibitors; shares compounds with RGS4 inh; AID 492999; calcium response, % at 10 µM; HEK293 M3R/RGS4, carbachol calcium Fluo-4 fluorescence; carbachol added at its EC20; 0 = buffer wells, 100 = carbachol control; actives 65% (n = 1,700);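 active means duplicate-averaged calcium response above the buffer-only control mean plus 5 SD of those controls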;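 further: integrated fluorescence ratio F max minus min over baseline F0; higher response in RGS4-induced cells means RGS4 inhibition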
# M3R Ca ctr = counter-screen for RGS4 inhibitors: effect in non-induced cells | actives 20% (n = 1,900) | shares compounds with RGS4 inh | HEK293 M3R non-induced, carbachol calcium Fluo-4; submaximal (EC20) carbachol stimulus; buffer wells 0%, carbachol control wells 100% | AID 493000 | activity (percent), % at 10 µM; call rule not given here;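 further: RGS4 induction absent so cells express M3R without RGS4; higher means more calcium signal and flags a non-specific hit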
# RGS4 inh ctr2 = second RGS4 inhibitor counter-screen in uninduced cells lacking carbachol; actives 22% (n = 1,900); HEK293 M3R/RGS4 non-induced, Fluo-4 calcium, no carbachol; normalised: buffer wells 0%, carbachol wells 100%; shares compounds with RGS4 inh; calcium response (agonist-mode artifact), % at 10 µM;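 active means duplicate-averaged calcium rise in uninduced cells above buffer wells' mean plus 5 SD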
# * marks the source's active call; other numbers are inactive results; i = inactive; x = no result shown. Only some compounds are listed: those with a hit (about 3.5% of all), similar ones and a draw of the others.
SMILES,MrgX1 antag,MrgX1 PAM,RGS4 pot,MrgX1 ag,RGS4 inh,RGS4 inh valid,M3R Ca ctr,RGS4 inh ctr2
CCOC(=O)N1CCC(Nc2c([N+](=O)[O-])cc(C(=O)O)cc2[N+](=O)[O-])CC1,i,i,i,i,i,x,x,x
COc1ccccc1/C=C/CN1CCCC(CCC(=O)NCc2ccc(F)c(F)c2)C1 (stereo unspecified),i,i,i,i,i,x,x,x
O=C(CC1C(=O)NCCN1C(=O)c1ccc(Cl)cc1)Nc1ccc(F)cc1 (stereo unspecified),i,i,i,i,i,i,i,i
NC(=O)CC(NC(=O)Cc1ccc(Br)cc1)c1ccc(NC2CCC2)c([N+](=O)[O-])c1 (stereo unspecified),i,i,i,i,i,x,i,i
CCN=C1S/C(=C\c2ccc(-c3cccc(C(=O)O)c3)o2)C(=O)N1CC,i,i,i,i,i,x,x,x
Cc1cccc(N/N=C(\C(N)=O)C2=NC(C)(C)Cc3ccccc32)c1,i,13*,i,i,i,x,i,i
COCCCNC(=O)CN1C(=O)COc2ccc(S(=O)(=O)N3CCOCC3)cc21,i,i,i,i,i,i,i,i
CCOc1ccc(-c2c(C(=O)N/N=C/c3cccc(Br)c3)nnn2-c2nonc2N)cc1,i,i,i,i,i,i,i,8.0%*
CCOc1ccc(N(CC(=O)Nc2cccc(C)c2)S(C)(=O)=O)cc1,i,i,i,i,i,x,x,x
Cc1ccc(-c2[nH]nc(N)c2N=Nc2ccccc2C)cc1,i,i,i,i,10.5*,i,i,i
O=C1O/C(=C\c2ccccc2)c2ccccc21,i,i,i,i,i,x,x,x
Cc1cccc(C(=O)Nc2ccc(N3CCN(S(C)(=O)=O)CC3)cc2)c1,i,i,i,i,i,x,x,x
C=CCNc1nc(NCC)nc(N2CCOCC2)n1,i,i,i,i,i,x,x,x
CCCOc1ccc(/C=C/c2[nH]c(=O)[nH]c(=O)c2[N+](=O)[O-])cc1OCC,i,i,i,i,i,x,x,x
O=c1[nH]c2ccccc2nc1Cc1ccc([N+](=O)[O-])cc1,i,i,i,i,i,x,x,x
COC(=O)c1ccc(NC(=S)NC2CCCCC2)cc1,i,i,i,i,i,x,x,x
CCCn1c(C(C)Nc2nc(-c3cccc(Br)c3)cs2)nc2ccccc21 (stereo unspecified),i,i,i,i,i,x,i,i
Cc1cc(N(CCO)CCO)ccc1N=Nc1cc(F)ccc1F,i,i,i,i,7.3*,17.5%*,41.0%*,i
Cc1ccc(N(C(=O)Cn2nnc3ccccc32)C(C(=O)NCc2ccco2)c2ccc(C)o2)cc1 (stereo unspecified),x,x,i,x,i,x,x,x
CCCC(=O)N1CCN(c2ccc(NC(=O)c3cccs3)cc2Cl)CC1,i,i,i,i,i,x,x,x
O=C(c1ccc(F)cc1)C1CCN(Cc2ccc(F)cc2)CC1,i,i,i,i,i,x,x,x
Nc1c2c(nc3sc4c(c13)CCCC4)-c1ccccc1CC2,i,i,i,i,i,x,x,x
Cc1ccc(NC(=O)CN(C)C(=O)c2cccnc2Nc2cccc(C(F)(F)F)c2)cc1,i,i,i,i,6.83*,18.5%*,i,i
Cc1nc(S/C(=C/c2ccc(-c3ccc(C(=O)O)cc3)o2)C(=O)O)n[nH]1,i,i,i,i,i,x,x,x
COc1ccc(-c2csc(NC(=O)CSc3nc4ccccc4c(=O)[nH]3)n2)cc1,i,i,i,i,i,x,x,x
SMILES,MrgX1 antag,MrgX1 PAM,RGS4 pot,MrgX1 ag,RGS4 inh,RGS4 inh valid,M3R Ca ctr,RGS4 inh ctr2
CCN(CC)CCN(C(=O)c1ccc2c(c1)CCCC2)c1nc2cc(OC)c(OC)cc2s1,i,i,i,i,5.26*,i,i,i
O=C(CSCC(=O)N1CCN(c2ccccc2)CC1)Nc1nc(-c2ccc(Cl)s2)cs1,i,i,i,i,i,i,i,i
CCCCCCCCCC(=O)N/N=C(\C)c1cccnc1,i,i,i,i,i,x,x,x
N#CC1=C(N)Oc2cc(O)c(Cl)cc2C1c1ccccc1F (stereo unspecified),i,i,i,i,i,x,x,x
CCCCNC(=O)Nc1ccc(C2SCCS2)cc1,i,i,i,i,i,x,x,x
O=C(CCN1CCCCC1)c1ccc2c(c1)OCCO2,i,i,i,i,i,i,i,i
Cc1ccc(-c2ccc(/C=C3\C(=O)ON=C3c3ccccc3)o2)c([N+](=O)[O-])c1,-6.31*,i,i,i,11.7*,i,i,14.0%*
O=C(CC1C(=O)NCCN1C(=O)Nc1ccc(C(F)(F)F)cc1)Nc1ccc(F)cc1 (stereo unspecified),i,i,i,i,24*,43.0%*,i,8.0%*
Cc1cc(=O)oc2c3c(cc(OCC(=O)N[C@@H](CC(C)C)C(=O)O)c12)OC(C)(C)CC3,i,i,i,i,i,i,i,i
COc1cccc(/C=N/NC(=O)CSc2ccccc2C)c1OC,i,i,i,i,i,i,i,i
CN(C)c1oc(-c2ccccc2[N+](=O)[O-])nc1C#N,i,i,i,i,10.8*,5.0%*,i,i
Cc1c(C(=O)OCC(C)(C)CN(C)C)oc2ccccc12,i,i,i,i,i,x,x,x
O=C(CSc1nnc(SCc2cccc3ccccc23)s1)N/N=C/c1c[nH]c2ccccc12,i,i,i,i,4.71*,20.0%*,i,i
O=C(CSc1nnc(SCc2ccc(Cl)cc2)s1)N/N=C/c1c[nH]c2ccccc12,i,i,i,i,i,x,i,i
